Screening results as filed in PubChem.
Plk1 PBD FP: blocks phosphopeptide binding to human Plk1 polo box domain | AID 693 | hit rate 0.13% among 97,000 | Plk1 PBD phosphopeptide binding, fluorescence polarization | inhibition, %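 (tested at about 20 µM)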; in the data active = inhibition above about 34%, passing the limit was not always enough
HIV Rev-RRE inh: HIV Rev-RRE protein-RNA interaction inhibition. AID 704. Rev peptide-RRE RNA binding, FRET. inhibition, % at 8 µM. hit rate 0.79% among 97,000;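 active = inhibition above the screen-wide mean plus 3 SD, cut at about 35% in these data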;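 note: 0% = median DMSO wells and 100% = median Neomycin B control wells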
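Material: labelled RRE RNA duplex and labelled Rev peptide / Buffer or medium: HEPES pH 7.5 salt buffer with EDTA / Compound dosing: single point, 8 µM final nominal compound concentration / Benchmarks: DMSO low control, neomycin B high control / Timing: 5 min preincubation and 15 min binding, 25 °C / Technique: FRET fluorescence readout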
Cav3 T inh: human Cav3.2 channel inhibition, primary screen. AID 449739. O95180. B-score at 10 µM. Cav3.2-expressing cells, Fluo-4 calcium fluorescence FDSS; stronger effect = lower value. hit rate 4% among 100,000;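 active = single-dose well whose peak fluorescence ratio is a statistical outlier from its plate by either plate-standardised score or position-corrected B-score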
PLK1 inh: inhibitors of human PLK1 kinase; recombinant PLK1 kinase, TR-FRET peptide phosphorylation; P53350; inhibition, % at 10 µM; hit rate 0.53% among 97,000;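 active = inhibition of 50% or more in the single-concentration screen; inactive = inhibition below 50%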;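 note: 0% = DMSO max control and 100% = H-89 dihydrochloride min control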
EphB4 antag: EphB4-ephrin-B2 interaction antagonism; EphB4 LBD / TNYL-RAW-Alexa532 peptide, fluorescence polarization; inhibition, % at 7 µM; hit rate 0.15% among 97,000;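 active = inhibition above the screen-wide mean inhibition plus 3 SD, cut at about 15% in these data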;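 note: 0% = DMSO wells and 100% = excess unlabeled TNYL-RAW peptide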
Target sequence (P54760 whole entry, looked up, the tested form may be a part): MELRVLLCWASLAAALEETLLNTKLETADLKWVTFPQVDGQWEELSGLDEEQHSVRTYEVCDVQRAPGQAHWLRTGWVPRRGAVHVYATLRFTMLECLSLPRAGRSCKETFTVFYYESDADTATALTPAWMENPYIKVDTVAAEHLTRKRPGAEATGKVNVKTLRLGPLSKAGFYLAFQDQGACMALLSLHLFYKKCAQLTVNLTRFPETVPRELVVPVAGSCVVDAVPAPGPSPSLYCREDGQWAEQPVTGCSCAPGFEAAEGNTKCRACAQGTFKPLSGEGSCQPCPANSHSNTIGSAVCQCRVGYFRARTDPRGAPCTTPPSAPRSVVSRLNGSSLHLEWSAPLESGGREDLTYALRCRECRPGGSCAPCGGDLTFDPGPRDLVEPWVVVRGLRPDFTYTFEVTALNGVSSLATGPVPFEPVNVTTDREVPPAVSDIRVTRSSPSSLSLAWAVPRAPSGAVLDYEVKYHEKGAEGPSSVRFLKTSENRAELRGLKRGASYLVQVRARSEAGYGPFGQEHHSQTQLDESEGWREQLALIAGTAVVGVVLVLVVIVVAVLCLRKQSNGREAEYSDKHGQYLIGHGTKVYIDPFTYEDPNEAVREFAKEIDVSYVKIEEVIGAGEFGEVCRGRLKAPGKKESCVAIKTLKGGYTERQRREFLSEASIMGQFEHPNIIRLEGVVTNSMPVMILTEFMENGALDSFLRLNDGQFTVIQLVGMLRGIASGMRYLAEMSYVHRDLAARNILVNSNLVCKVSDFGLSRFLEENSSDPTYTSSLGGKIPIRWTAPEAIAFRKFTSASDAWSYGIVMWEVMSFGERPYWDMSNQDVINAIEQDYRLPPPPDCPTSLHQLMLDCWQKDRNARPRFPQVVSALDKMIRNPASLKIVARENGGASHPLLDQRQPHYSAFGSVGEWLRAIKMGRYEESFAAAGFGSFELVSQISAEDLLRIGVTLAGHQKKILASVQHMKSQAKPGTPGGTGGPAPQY
FAK blocker: inhibitors of human focal adhesion kinase; biochemical FAK kinase activity assay; hit rate 0.84% among 97,000; inhibition, %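 (tested at 7 µM)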; AID 727; Q05397; in the data active = inhibition above about 19%;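 note: 0% = DMSO and 100% = reference compound high control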
The depositor's hits bear a star; x = not tested or not shown; [ ] = dose if it differs, or a comment. A selection: hits, their analogues and other compounds. The true share with any hit is near 5.3%.

SMILES | Plk1 PBD FP | HIV Rev-RRE inh | Cav3 T inh | PLK1 inh | EphB4 antag | FAK blocker
COc1ccc2oc(-c3ccc(C)c(NC(=O)c4ccc(N5CCOCC5)c([N+](=O)[O-])c4)c3)nc2c1 | 7.3 | 5.2 | 0.0283 | -5.7 | 4.8 | 8.7
O=C1c2cccc3c([N+](=O)[O-])ccc(c23)C(=O)N1c1nccs1 | -20.0 | 26.4 | 1.27 | -10.6 | -2.3 | 3.2
Cn1cccc1/C=N/n1cnnc1 | 19.2 | 6.2 | 0.803 | -23.8 | -1.7 | 0.3
O=C(Nc1ccccc1Cl)O/N=C/c1ccncc1 | 11.9 | 6.6 | -1.86 | -0.5 | 1.6 | -0.3
Nc1nc(NC(=O)c2cccc(S(=O)(=O)N3CCCCCC3)c2)nc(-c2ccccc2)n1 | -1.0 | 4.2 | -2.31 | -6.3 | 0.9 | 1.9
O=C(CN1CCN(S(=O)(=O)c2ccccc2)CC1)Nc1ccc(Cl)c(Cl)c1 | -12.3 | 10.3 | -3.69* | -8.2 | 0.0 | 2.0
COc1ccc(OC)c(NC(=O)CSc2nc3ccccc3cc2Cc2ccccc2)c1 | -32.4 | 17.8 | -1.53 | -10.0 | 4.1 | 4.9
CCOC(=O)C1=C(O)/C(=C/c2cc(OC)c(OC)c(OC)c2)N=C1C | -9.7 | -3.4 | 2.45 | -6.9 | 4.4 | -5.4
O=C(O)c1cc(Cl)c2ccccc2c1O | -8.8 | 3.8 | -6.71* | -6.7 | -4.4 | -2.7
CCn1c(SCc2nc3sc(C(=O)O)c(C)c3c(=O)[nH]2)nc2ccccc21 | -45.0 | 60.1* | x | 56.2* | 4.7 | -4.9
O=C1CC(O)(c2ccccc2)C(c2ccccc2)=C1c1ccccc1 (centres undefined) | -5.2 | 14.8 | -4.96* | -8.5 | 6.8 | 10.7
CSCCC(NC(N)=O)C(=O)NCC1CCCCC1 (centres undefined) | 5.6 | 11.8 | 0.886 | -9.7 | 2.5 | 1.4
CN=C1S/C(=C\c2cn(C(C)=O)nc2-c2ccccc2)C(=O)N1C | -12.6 | 7.0 | -0.498 | 1.5 | -8.4 | 7.6
O=C(CSc1nc2ccccc2o1)Nc1cc(C(F)(F)F)ccc1N1CCOCC1 | 14.7 | 15.0 | -1.43 | -7.8 | 0.4 | -0.7
CCN(CC)C(=O)C(=O)N/N=C/c1ccc(Br)cc1 | -11.7 | 3.6 | 1.78 | -4.1 | 8.8 | -3.1
Cc1ccc(OCc2nnc(SCC(=O)c3ccccc3)n2Cc2ccco2)cc1 | 18.7 | 6.0 | -4.54* | -6.0 | -0.2 | -4.3
CCOC(=O)c1nnn(-c2nonc2N)c1CN(CC)c1ccccc1 | -19.1 | 7.2 | -4.78* | 6.5 | -2.1 | -1.3
COc1ccc(-c2nnc(-c3cc4ccccc4oc3=O)o2)cc1 | -12.0 | 6.9 | -0.92 | -6.4 | 3.0 | -1.3
C#Cc1ccc([C@@H]2C=C(C(=O)O)O[C@H](OCc3ccc(CO)cc3)C2)cc1 | x | x | 0.634 | x | x | x
COc1ccc(/C=C2/C(=O)N=C(N)N2C)cc1OC | -21.9 | 11.2 | 1.19 | -9.1 | 1.2 | -1.2
COc1cc2cc(CN(Cc3ccc4c(c3)OCO4)C(=O)c3ccco3)c(=O)[nH]c2cc1OC | 4.0 | 8.4 | -0.708 | -12.4 | -0.1 | 0.0
COC(=O)C1=C(C(=O)OC)[C@@H]2N(Cc3ccccc3)c3ccccc3[C@@]23C[C@@H](C(=O)OC)N(C(=O)c2cc(C)oc2C)C3=N1 | x | x | -3.01* | x | x | x
O=C(O)c1ccccc1C1=Nc2ccc(O)cc2Oc2cc(O)ccc21 | 49.8* | 77.5* | -9.2* | 4.3 | -3.8 | -3.0
COc1ccc2cc(CN(CCc3ccccc3)Cc3nnnn3CC3CCCO3)c(=O)[nH]c2c1 (centres undefined) | 21.4 | -1.3 | -1.57 | -7.8 | -2.1 | 3.4
COc1cc(/C=C(/C#N)c2nc3ccccc3[nH]2)ccc1Oc1ncccc1[N+](=O)[O-] | -14.2 | 8.5 | -2.03 | 0.0 | 5.2 | 16.2
SMILES | Plk1 PBD FP | HIV Rev-RRE inh | Cav3 T inh | PLK1 inh | EphB4 antag | FAK blocker
CCC(=O)OCc1c(C(F)(F)F)nn(C)c1Sc1ccc(F)cc1 | -24.8 | 20.1 | -7.53* | -16.4 | -3.6 | -2.4
CCCCCCc1cc2cc(-c3nnc(-c4ccccc4OC)o3)c(=O)oc2cc1O | -202.4 | 143.1*[fluorescence artefact?] | -4.25* | -2.7 | 2.1 | 1.7
COc1ccc(S(=O)(=O)N2CCN(CC(=O)Nc3ccc(C)c(F)c3)CC2)cc1 | -6.4 | 14.8 | -4.2* | -10.2 | -3.0 | -2.4
Cc1ccnc2c(N3C(=O)C4C5c6ccccc6C(c6ccccc65)C4C3=O)cccc12 (centres undefined) | -13.0 | 3.0 | -3.7 | -8.9 | -4.8 | 5.8
CC(C)(C)C(=O)Cn1c(=N)n(Cc2ccccc2Cl)c2ccccc21 | -11.2 | -2.2 | -4.98* | -2.8 | 2.9 | -1.7
CC(C)c1nc(N2CCN(C(=O)c3ccccc3)CC2)c(C#N)c2c1COC(C)(C)C2 | 15.0 | -1.3 | -6.19* | -8.6 | 0.6 | -9.2
CCOC(=O)Cc1nn2c(=O)cc(C)nc2s1 | -8.2 | 10.7 | -5* | -9.2 | 3.2 | -0.6
CCc1cccc(NC(=O)Cn2cccc2)c1 | -4.5 | -2.6 | 0.131 | -21.1 | -0.3 | 6.4
Cc1cccc(CSc2nc3sc(C)c(C)c3c(=O)n2Cc2ccco2)c1 | 5.8 | -2.4 | -4.16* | -8.4 | 7.4 | 0.1
O=C(CC1NCCNC1=O)Nc1ccc2c(c1)OCO2 (centres undefined) | -0.7 | 9.5 | 0.915 | -2.1 | 4.9 | 0.3
CCCCCCc1cc2cc(-c3nnc(-c4ccccc4O)o3)c(=O)oc2cc1O | x | x | -3.52* | x | x | x
O=S(=O)(/N=C(/Nc1cccc2ccccc12)c1ccccc1)c1cccs1 | 5.3 | 7.4 | -4.61* | -16.5 | 5.4 | 8.3
CCc1ccc(/C=N/NC(=O)c2cc(C3CC3)nc3ccc(Br)cc23)s1 | 12.9 | 9.1 | -5.22* | -8.9 | -0.3 | 2.1
CCOC(=O)c1c(-c2ccccc2)oc2cc(CN(C)C)c(O)c(CN(C)C)c12 | 13.3 | 57.7* | x | -8.6 | 5.8 | 3.9
COc1ccc(OC)c(NC(=O)CSCc2cnn(-c3ccccc3)c2-n2cccc2)c1 | -2.5 | 4.5 | -9.09* | -5.9 | 7.6 | 10.3
CC(=O)N1c2ccccc2N(Cc2ccc(C)cc2C)C(=O)C1(C)C | 8.3 | x | -8.3* | 0.0 | x | x
CCOc1cc(/C=C(/C#N)c2nc3ccccc3[nH]2)ccc1Oc1ccc([N+](=O)[O-])cn1 | -3.2 | 3.5 | -0.0213 | -1.2 | -11.0 | 1.4
CCCCC1=CC2=C(c3ccco3)C(=O)C(C)(OC(=O)c3ccc(OC)cc3)C(=O)C2=CN1c1ccccc1 (centres undefined) | x | x | -1.48 | x | x | x
CCN(CC)CCNc1nc(-c2ccccc2)c2c(c1C#N)CC(C)(C)OC2 | 3.0 | 2.7 | -3.68* | -0.4 | 2.4 | 1.8
COCCN1C(=O)N[C@@H](c2cccc(F)c2)C(C(C)=O)=C1C | x | x | 0.531 | x | x | x
CC(=Nc1cccc(C)c1)c1sc2ccccc2c1O | -36.1 | 25.1 | -0.713 | -12.3 | -7.0 | -1.9
CC/C(O)=C(\C#N)c1nnc2n1CCCCC2 | 27.9 | 5.3 | -0.196 | -7.4 | 9.3 | -1.5
Cn1cc(C[C@H](NC(=O)OC(C)(C)C)C(=O)N[C@@H](CO)Cc2ccccc2)c2ccccc21 | x | x | -1.09 | x | x | x
